# Laboratory results: ChEMBL document CHEMBL4270599, “Synthesis of a 3'-C-ethynyl-β-d-ribofuranose purine nucleoside library: Discovery of C7-deazapurine analogs as potent antiproliferative nucleosides” (Eur J Med Chem, 2018)
# Assays:
# HOP-92 = experiment: Cytotoxicity against human HOP92 cells after 48 hrs by SRB assay; assay type: functional; details: HOP-92, 48 h; for GI50: read-out: GI50; for CC50: read-out: LC50 (the source's name); for TGI: read-out: TGI
# SF-539 [1] = experiment: Cytotoxicity against human SF539 cells after 48 hrs by SRB assay; assay type: functional; details: SF-539, 48 h; for GI50: read-out: GI50; for CC50: read-out: LC50 (the source's name); for TGI: read-out: TGI
# SK-MEL-28 [2] = experiment: Cytotoxicity against human SK-MEL-28 cells after 48 hrs by SRB assay; assay type: functional; details: SK-MEL-28, 48 h; for GI50: read-out: GI50; for TGI: read-out: TGI
# UACC-62 [3] = experiment: Cytotoxicity against human UACC62 cells after 48 hrs by SRB assay; assay type: functional; details: UACC-62, 48 h; for CC50: read-out: LC50 (the source's name)
# OVCAR-3 = experiment: Cytotoxicity against human OVCAR3 cells after 48 hrs by SRB assay; assay type: functional; details: OVCAR-3, 48 h; for GI50: read-out: GI50; for TGI: read-out: TGI
# MDA-MB-231 = experiment: Cytotoxicity against human MDA-MB-231 cells after 48 hrs by SRB assay; assay type: functional; details: MDA-MB-231, 48 h; for GI50: read-out: GI50; for CC50: read-out: LC50 (the source's name)
# SF-539 [4] = experiment: Growth inhibition of human SF539 cells assessed as cell growth at 10^-8 M incubated for 48 hrs by sulforhodamine B assay relative to control; assay type: functional; details: SF-539, 48 h, read-out: Activity
# SNB-19 = experiment: Growth inhibition of human SNB19 cells assessed as cell growth at 10^-8 M incubated for 48 hrs by sulforhodamine B assay relative to control; assay type: functional; details: SNB-19, 48 h, read-out: Activity
# MDA-MB-435 [5] = experiment: Growth inhibition of human MDA-MB-435 cells assessed as cell growth at 10^-8 M incubated for 48 hrs by sulforhodamine B assay relative to control; assay type: functional; details: MDA-MB-435, 48 h, read-out: Activity
# UACC-257 = experiment: Growth inhibition of human UACC257 cells assessed as cell growth at 10^-8 M incubated for 48 hrs by sulforhodamine B assay relative to control; assay type: functional; details: UACC-257, 48 h, read-out: Activity
# NCI-H322M = experiment: Growth inhibition of human NCI-H322M cells assessed as cell growth at 10^-7 M incubated for 48 hrs by sulforhodamine B assay relative to control; assay type: functional; details: read-out: Activity
# HCT-15 = experiment: Growth inhibition of human HCT15 cells assessed as cell growth at 10^-7 M incubated for 48 hrs by sulforhodamine B assay relative to control; assay type: functional; details: HCT-15, 48 h, read-out: Activity
# 786-0 = experiment: Growth inhibition of human 786-0 cells assessed as cell growth at 10^-7 M incubated for 48 hrs by sulforhodamine B assay relative to control; assay type: functional; details: 786-0, 48 h, read-out: Activity
# MCF7 = experiment: Growth inhibition of human MCF7 cells assessed as cell growth at 10^-7 M incubated for 48 hrs by sulforhodamine B assay relative to control; assay type: functional; details: MCF7, 48 h, read-out: Activity
# HOP-62 = experiment: Growth inhibition of human HOP62 cells assessed as cell growth at 10^-6 M incubated for 48 hrs by sulforhodamine B assay relative to control; assay type: functional; details: HOP-62, 48 h, read-out: Activity
# KM12 [6] = experiment: Growth inhibition of human KM12 cells assessed as cell growth at 10^-6 M incubated for 48 hrs by sulforhodamine B assay relative to control; assay type: functional; details: KM12, 48 h, read-out: Activity
# OVCAR-5 [7] = experiment: Growth inhibition of human OVCAR5 cells assessed as cell growth at 10^-6 M incubated for 48 hrs by sulforhodamine B assay relative to control; assay type: functional; details: OVCAR-5, 48 h, read-out: Activity
# A498 = experiment: Growth inhibition of human A498 cells assessed as cell growth at 10^-6 M incubated for 48 hrs by sulforhodamine B assay relative to control; assay type: functional; details: A498, 48 h, read-out: Activity
# DU-145 = experiment: Growth inhibition of human DU145 cells assessed as cell growth at 10^-6 M incubated for 48 hrs by sulforhodamine B assay relative to control; assay type: functional; details: DU-145, 48 h, read-out: Activity
# MOLT-4 = experiment: Growth inhibition of human MOLT4 cells assessed as cell growth at 10^-5 M incubated for 48 hrs by sulforhodamine B assay relative to control; assay type: functional; details: MOLT-4, 48 h, read-out: Activity
# SK-MEL-28 [8] = experiment: Growth inhibition of human SK-MEL-28 cells assessed as cell growth at 10^-5 M incubated for 48 hrs by sulforhodamine B assay relative to control; assay type: functional; details: SK-MEL-28, 48 h, read-out: Activity
# OVCAR-5 [9] = experiment: Growth inhibition of human OVCAR5 cells assessed as cell growth at 10^-5 M incubated for 48 hrs by sulforhodamine B assay relative to control; assay type: functional; details: OVCAR-5, 48 h, read-out: Activity
# SR = experiment: Growth inhibition of human SR cells assessed as cell growth at 10^-4 M incubated for 48 hrs by sulforhodamine B assay relative to control; assay type: functional; details: read-out: Activity
# KM12 [10] = experiment: Growth inhibition of human KM12 cells assessed as cell growth at 10^-4 M incubated for 48 hrs by sulforhodamine B assay relative to control; assay type: functional; details: KM12, 48 h, read-out: Activity
# UACC-62 [11] = experiment: Growth inhibition of human UACC62 cells assessed as cell growth at 10^-8 M incubated for 48 hrs by sulforhodamine B assay relative to control; assay type: functional; details: UACC-62, 48 h, read-out: Activity
# HUVEC = experiment: Antiproliferative activity against HUVEC cells after 4 days by Coulter counter method; assay type: cell-based; details: Homo sapiens, 96 h
# Procedure, shortened: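 Primary HUVEC, primary HMVEC-d and the HMEC-1 line seeded at 20,000 cells/well in gelatin-coated plates in EC growth medium (EGM2). After overnight incubation, 5-fold compound dilutions added. Cells proliferated four days with compound, then trypsinized and counted by Coulter counter to derive IC₅₀.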
# MDA-MB-435 [12] = experiment: Growth inhibition of human MDA-MB-435 cells assessed as cell growth at 10^-6 M incubated for 48 hrs by sulforhodamine B assay relative to control; assay type: functional; details: MDA-MB-435, 48 h, read-out: Activity
# TK-10 = experiment: Growth inhibition of human TK10 cells assessed as cell growth at 10^-5 M incubated for 48 hrs by sulforhodamine B assay relative to control; assay type: functional; details: TK-10, 48 h, read-out: Activity
# SW-620 = experiment: Growth inhibition of human SW620 cells assessed as cell growth at 10^-4 M incubated for 48 hrs by sulforhodamine B assay relative to control; assay type: functional; details: SW-620, 48 h, read-out: Activity
# [13] = read-out: pLC50 (the source's name) (converted)
# [14] = read-out: LC50 (the source's name)
SMILES,GI50 (HOP-92) [µM],CC50 (HOP-92) [µM],TGI (HOP-92) [µM],GI50 (SF-539 [1]) [µM],CC50 (SF-539 [1]) [µM],TGI (SF-539 [1]) [µM],GI50 (SK-MEL-28 [2]) [µM],TGI (SK-MEL-28 [2]) [µM],CC50 (UACC-62 [3]) [µM],TGI (UACC-62 [3]; read-out: TGI) [µM],GI50 (OVCAR-3) [µM],TGI (OVCAR-3) [µM],GI50 (MDA-MB-231) [µM],CC50 (MDA-MB-231) [µM],TGI (MDA-MB-231; read-out: TGI) [µM],growth at 0.01 µM (SF-539 [4]) [%],growth at 0.01 µM (SNB-19) [%],growth at 0.01 µM (MDA-MB-435 [5]) [%],growth at 0.01 µM (UACC-257) [%],growth at 0.1 µM (NCI-H322M) [%],further results
C#C[C@@]1(O)[C@@H](CO)O[C@@H](n2cc(Cl)c3c(N)ncnc32)[C@@H]1O,0.433 to 0.476,> 100,3.33 to 3.74,0.299 to 0.351,21.9 to 33.9,1.3 to 1.61,0.469 to 0.706,57.1 to 89.4,> 100,0.383,0.228 to 0.237,1.6 to 2.01,0.148 to 0.193,> 100,0.893 to 1.01,88 to 92,68 to 94,88 to 89,87 to 100,67 to 80,CC50 (SK-MEL-28 [2]; [13]): > 100 µM; GI50 (UACC-62 [3]; read-out: pGI50 (converted)): 0.17 µM; TGI (UACC-62 [3]; read-out: pTGI (converted)): 0.38 µM; CC50 (OVCAR-3; [13]): > 100 µM; growth at 0.1 µM (HCT-15): 57 to 61%; growth at 0.1 µM (786-0): 89 to 94%; growth at 0.1 µM (MCF7): 17 to 25%; growth at 1 µM (HOP-62): 2 to 10%; growth at 1 µM (KM12 [6]): 3 to 12%; growth at 1 µM (OVCAR-5 [7]): 23 to 38%; growth at 1 µM (A498): -63%; growth at 1 µM (DU-145): 7 to 12%; growth at 10 µM (MOLT-4): 2%; growth at 10 µM (SK-MEL-28 [8]): 44 to 45%; growth at 10 µM (OVCAR-5 [9]): 13 to 14%; growth at 100 µM (SR): 2 to 5%; growth at 100 µM (KM12 [10]): 2 to 6%; growth at 0.01 µM (UACC-62 [11]): 94 to 97%; IC50 (HUVEC): 0.0049 µM
C#C[C@@]1(O)[C@@H](CO)O[C@@H](n2cc(Br)c3c(N)ncnc32)[C@@H]1O,0.149 to 0.318,> 100,0.686 to 3.13,0.238 to 0.372,22 to 30.9,1.14 to 2.04,3.05 to 4.37,30.2 to 48.1,60 to 74.9,11.8 to 12.9,0.184 to 0.252,3.01 to 4.71,0.056 to 0.215,> 100,> 100,91 to 93,64 to 98,89 to 92,87 to 100,73 to 76,CC50 (SK-MEL-28 [2]; [14]): > 100 µM; GI50 (UACC-62 [3]; read-out: GI50): 0.151 to 0.349 µM; CC50 (OVCAR-3; [14]): > 100 µM; TGI (MDA-MB-231; read-out: pTGI (converted)): > 100 µM; growth at 0.1 µM (HCT-15): 45 to 63%; growth at 0.1 µM (786-0): 69 to 88%; growth at 0.1 µM (MCF7): 12 to 25%; growth at 1 µM (HOP-62): 12 to 29%; growth at 1 µM (KM12 [6]): 21 to 26%; growth at 1 µM (MDA-MB-435 [12]): 15 to 28%; growth at 1 µM (OVCAR-5 [7]): 33 to 56%; growth at 1 µM (DU-145): 15 to 16%; growth at 10 µM (SK-MEL-28 [8]): 38 to 40%; growth at 10 µM (OVCAR-5 [9]): 11 to 12%; growth at 10 µM (TK-10): 12%; growth at 100 µM (SR): 2 to 6%; growth at 100 µM (KM12 [10]): 2 to 10%; growth at 100 µM (SW-620): 4 to 6%; growth at 0.01 µM (UACC-62 [11]): 93 to 101%; IC50 (HUVEC): 0.018 µM
